Key:
[1] = Antiplatelet aggregation activity against adenosine diphosphate-induced human platelet rich plasma assessed as inhibition of platelet aggregation by turbidimetric method; type: functional; details: Homo sapiens, Platelet, Plasma
Outline: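 Human PRP, prepared by two-step centrifugation and adjusted to 330 000 platelets/μL with PPP. Compound was preincubated 5 min at 37 °C in 0.5% DMSO, then 20 μM ADP was added. OD626 was read kinetically for 15 min at 37 °C with mixing between reads.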

[2] = target: P2Y purinoceptor 12 (Homo sapiens, UniProt Q9H244); experiment: Displacement of [33P]ADP from human recombinant P2Y12 receptor expressed in CHO cells; type: cell-based
Outline: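 Washed membranes from CHO cells expressing synthetic human P2Y12, incubated 1 h at room temperature with 0.2 nM 33P-MeSADP in 50 mM Tris/100 mM NaCl/1 mM EDTA. Compound was tested as a 7-point 3-fold series in triplicate. Nonspecific binding was defined with 300 nM 2-MeSADP, followed by filtration.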

[3] = test system: Platelet; experiment: Relative potency, ratio of IC50 for drug to IC50 for AZD-6140 for platelet aggregation in human platelet rich plasma; type: functional

P2Y purinoceptor 12, sequence (Q9H244 whole entry): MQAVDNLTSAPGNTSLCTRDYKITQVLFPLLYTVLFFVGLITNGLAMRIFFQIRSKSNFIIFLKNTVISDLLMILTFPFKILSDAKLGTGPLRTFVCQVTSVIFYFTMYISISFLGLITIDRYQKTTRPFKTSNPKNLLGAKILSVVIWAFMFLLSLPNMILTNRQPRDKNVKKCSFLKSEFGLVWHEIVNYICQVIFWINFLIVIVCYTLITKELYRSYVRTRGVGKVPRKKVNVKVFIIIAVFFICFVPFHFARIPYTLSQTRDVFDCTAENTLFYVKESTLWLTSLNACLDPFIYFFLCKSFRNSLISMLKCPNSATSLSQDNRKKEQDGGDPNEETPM

Row | Compound | IC50 [1] | Ki [2] | Ratio IC50 [3]
1 | CCCCCOC(=O)N1CCN(C(=O)[C@H](CCC(=O)O)NC(=O)c2cc(NCCOC)cc(-c3ccccc3)n2)CC1 | 3200 nM | 9.8 nM | 4.9
2 | CCCCCOC(=O)N1CCN(C(=O)[C@H](CCC(=O)O)NC(=O)c2cc(NC(=O)OCC)cc(-c3ccccc3)n2)CC1 | 9300 nM | 11 nM | 15
3 | CCCCCOC(=O)N1CCN(C(=O)[C@H](CCC(=O)O)NC(=O)c2cc(C(=O)NC3CCOCC3)cc(-c3ccccc3)n2)CC1 | 5600 nM | 4.6 nM | 10
4 | CCCCCCOC(=O)N1CCN(C(=O)[C@H](CCC(=O)O)NC(=O)c2cc(N3CCC(N)CC3)cc(-c3ccccc3)n2)CC1 | 2400 nM | 3.3 nM | 3.4
5 | CCCCOC(=O)N1CCN(C(=O)[C@H](CCC(=O)O)NC(=O)c2cc(OC3CCN(S(=O)(=O)CC)CC3)cc(-c3ccccc3)n2)CC1 | 3300 nM | 7.6 nM | 3.1
6 | CCCCCOC(=O)N1CCN(C(=O)[C@H](CCC(=O)O)NC(=O)c2cc(C(=O)NCC)cc(-c3ccccc3)n2)CC1 | 9700 nM | 13 nM | 13
7 | CCCCCOC(=O)N1CCN(C(=O)[C@H](CCC(=O)O)NC(=O)c2cc(CCCCO)cc(-c3ccccc3)n2)CC1 | 3200 nM | 3.6 nM | 4.2
8 | CCCCCOC(=O)N1CCN(C(=O)[C@H](CCC(=O)O)NC(=O)c2cc(OCCN)cc(-c3ccccc3)n2)CC1 | 2400 nM | 8.8 nM | 3
9 | CCCCCOC(=O)N1CCN(C(=O)[C@H](CCC(=O)O)NC(=O)c2cc(N3CCC(COCCC)CC3)cc(-c3ccccc3)n2)CC1 | 8900 nM | 22 nM | 12
10 | CCCCCOC(=O)N1CCN(C(=O)[C@H](CCC(=O)O)NC(=O)c2cc(NC(=O)NCC3CCNCC3)cc(-c3ccccc3)n2)CC1 | 5600 nM | 1.4 nM | 3.8
11 | CCCCOC(=O)N1CCN(C(=O)[C@H](CCC(=O)O)NC(=O)c2cc(OCC3CCN(C(=O)OCC)CC3)cc(-c3ccccc3)n2)CC1 | 4000 nM | 7.6 nM | 2.2
12 | CCCCOC(=O)N1CCN(C(=O)[C@H](CCC(=O)O)NC(=O)c2cc(OC3CCNC3)cc(-c3ccccc3)n2)CC1 (some centres undefined) | 2600 nM | 3.7 nM | 1.3
13 | CCCCCOC(=O)N1CCN(C(=O)[C@H](CCC(=O)O)NC(=O)c2cc(OC3CCN(C(=O)C(F)(F)F)CC3)cc(-c3ccccc3)n2)CC1 | 4700 nM | 19 nM | 4.4
14 | CCCCCOC(=O)N1CCN(C(=O)[C@H](CCC(=O)O)NC(=O)c2cc(OC(=O)N(C)C3CCOC3)cc(-c3ccccc3)n2)CC1 (some centres undefined) | 470 nM | 2.3 nM | 0.59
15 | CCCCCOC(=O)N1CCN(C(=O)[C@H](CCC(=O)O)NC(=O)c2cc(N3CCCCC3)cc(-c3ccccc3)n2)CC1 | 16000 nM | 5.5 nM | 18
16 | CCCCCOC(=O)N1CCN(C(=O)[C@H](CCC(=O)O)NC(=O)c2cc(OC3CCN(C(=O)OCC)CC3)cc(-c3ccccc3)n2)CC1 | 8200 nM | 6.5 nM | 8.1
17 | CCCCCOC(=O)N1CCN(C(=O)[C@H](CCC(=O)O)NC(=O)c2cc(NC(=O)CN(C)C)cc(-c3ccccc3)n2)CC1 | 5600 nM | 4.1 nM | 6.4

Row | Compound | IC50 [1] | Ki [2] | Ratio IC50 [3]
18 | CCCCCOC(=O)N1CCN(C(=O)[C@H](CCC(=O)O)NC(=O)c2cc(N3CCC(N4CCOCC4)CC3)cc(-c3ccccc3)n2)CC1 | 2000 nM | 10 nM | 0.95
19 | CCCCCOC(=O)N1CCN(C(=O)[C@H](CCC(=O)O)NC(=O)c2cc(NC(=O)CN3CCN(C)CC3)cc(-c3ccccc3)n2)CC1 | 4300 nM | 2.3 nM | 4.1
20 | CCCCCOC(=O)N1CCN(C(=O)[C@H](CCC(=O)O)NC(=O)c2cc(NC(=O)N3CCC(COC)CC3)cc(-c3ccccc3)n2)CC1 | 4500 nM | 43 nM | 5.2
21 | CCOC(=O)N1CCN(C(=O)[C@H](CCC(=O)O)NC(=O)c2cc(N3CCC(CO)CC3)cc(-c3ccccc3)n2)CC1 | 19000 nM | 54 nM | 22
22 | CCCCCOC(=O)N1CCN(C(=O)[C@H](CCC(=O)O)NC(=O)c2cc(OC3CCN(S(=O)(=O)CC)CC3)cc(-c3ccccc3)n2)CC1 | 5300 nM | 5.1 nM | 5
23 | CCCCCOC(=O)N1CCN(C(=O)[C@H](CCC(=O)O)NC(=O)c2cc(C(=O)NCCOC)cc(-c3ccccc3)n2)CC1 | 8000 nM | 7.9 nM | 18
24 | CCOC(=O)N1CCN(C(=O)[C@H](CCC(=O)O)NC(=O)c2cc(N(C)CCO)cc(-c3ccccc3)n2)CC1 | 57000 nM | 87 nM | 26
25 | CCCCCCOC(=O)N1CCN(C(=O)[C@H](CCC(=O)O)NC(=O)c2cc(O)cc(-c3ccccc3)n2)CC1 | 21000 nM | 20 nM | 21
26 | CCCCCCOC(=O)N1CCN(C(=O)[C@H](CCC(=O)O)NC(=O)c2cc(NCCOC)cc(-c3ccccc3)n2)CC1 | 7300 nM | 11 nM | 9.6
27 | CCCCCOC(=O)N1CCN(C(=O)[C@H](CCC(=O)O)NC(=O)c2cc(CCCOC)cc(-c3ccccc3)n2)CC1 | 5000 nM | 8.4 nM | 6.6
28 | CCCCCOC(=O)N1CCN(C(=O)[C@H](CCC(=O)O)NC(=O)c2cc(OCC3CCN(C(=O)OCC)CC3)cc(-c3ccccc3)n2)CC1 | 7400 nM | 1.3 nM | 5.1
29 | CCCCCOC(=O)N1CCN(C(=O)[C@H](CCC(=O)O)NC(=O)c2cc(NCCC)cc(-c3ccccc3)n2)CC1 | 13000 nM | 12 nM | 14
30 | CCCCCOC(=O)N1CCN(C(=O)[C@H](CCC(=O)O)NC(=O)c2cc(OCC)cc(-c3ccccc3)n2)CC1 | 17000 nM | 7.9 nM | 23
31 | CCCCOC(=O)N1CCN(C(=O)[C@H](CCC(=O)O)NC(=O)c2cc(N3CCOCC3)cc(-c3ccccc3)n2)CC1 | 7200 nM | 3.3 nM | 11
32 | CCCCOC(=O)N1CCN(C(=O)[C@H](CCC(=O)O)NC(=O)c2cc(OCCCOC)cc(-c3ccccc3)n2)CC1 | 2200 nM | 5.9 nM | 3.9
33 | CCOC(=O)N1CCN(C(=O)[C@H](CCC(=O)O)NC(=O)c2cc(OCCCCO)cc(-c3ccccc3)n2)CC1 | 13000 nM | 132 nM | 13

Continued by falling IC50 [1], values first:

Row | IC50 [1] | Ki [2] | Compound | Ratio IC50 [3]
34 | 1800 nM | 5 nM | CCCCCOC(=O)N1CCN(C(=O)[C@H](CCC(=O)O)NC(=O)c2cc(OC3CCN(C)CC3)cc(-c3ccccc3)n2)CC1 | 1.8
35 | 1300 nM | 12 nM | CCCCCOC(=O)N1CCN(C(=O)[C@H](CCC(=O)O)NC(=O)c2cc(OCC3CCN(C(=O)COC)CC3)cc(-c3ccccc3)n2)CC1 | 1.3
36 | 1300 nM | 1.3 nM | CCCCCOC(=O)N1CCN(C(=O)[C@H](CCC(=O)O)NC(=O)c2cc(OCC3CCN(C(C)=O)CC3)cc(-c3ccccc3)n2)CC1 | 1.8
37 | 1200 nM | 2.6 nM | CCCCCCOC(=O)N1CCN(C(=O)[C@H](CCC(=O)O)NC(=O)c2cc(N3CCC(N4CCCC4)CC3)cc(-c3ccccc3)n2)CC1 | 2.3
38 | 1200 nM | 3.7 nM | CCCCOC(=O)N1CCN(C(=O)[C@H](CCC(=O)O)NC(=O)c2cc(OCC3CCCNC3)cc(-c3ccccc3)n2)CC1 (some centres undefined) | 0.57
39 | 1000 nM | 2.5 nM | CCCCOC(=O)N1CCN(C(=O)[C@H](CCC(=O)O)NC(=O)c2cc(OCCC3CCCNC3)cc(-c3ccccc3)n2)CC1 (some centres undefined) | 0.67
40 | 910 nM | 3.5 nM | CCCCOC(=O)N1CCN(C(=O)[C@H](CCC(=O)O)NC(=O)c2cc(N3CCC(N)CC3)cc(-c3ccccc3)n2)CC1 | 1.2
41 | 810 nM | 3.7 nM | CCCCOC(=O)N1CCN(C(=O)[C@H](CCC(=O)O)NC(=O)c2cc(OCCC3CCCCN3)cc(-c3ccccc3)n2)CC1 (some centres undefined) | 0.88
42 | 640 nM | 4.5 nM | CCCCCCOC(=O)N1CCN(C(=O)[C@H](CCC(=O)O)NC(=O)c2cc(OCC3CCNCC3)cc(-c3ccccc3)n2)CC1 | 1.3
43 | 620 nM | 5.3 nM | CCCCOC(=O)N1CCN(C(=O)[C@H](CCC(=O)O)NC(=O)c2cc(OCC3CCN(CCOC)CC3)cc(-c3ccccc3)n2)CC1 | 0.53
44 | 590 nM | 6 nM | CCCCCOC(=O)N1CCN(C(=O)[C@H](CCC(=O)O)NC(=O)c2cc(OC(=O)N3CCC(OCC)CC3)cc(-c3ccccc3)n2)CC1 | 1.2
45 | 560 nM | 64 nM | CCCCOC(=O)N1CCN(C(=O)[C@H](CCC(=O)O)NC(=O)c2cc(N3CCC(N4CCCC4)CC3)cc(-c3ccccc3)n2)CC1 | 1.7
46 | 530 nM | 5.8 nM | CCCCCOC(=O)N1CCN(C(=O)[C@H](CCC(=O)O)NC(=O)c2cc(C(=O)N3CCN(C)CC3)cc(-c3ccccc3)n2)CC1 | 0.72
47 | 410 nM | 4.5 nM | CCCCOC(=O)N1CCN(C(=O)[C@H](CCC(=O)O)NC(=O)c2cc(OCC3CCN(C(C)C)CC3)cc(-c3ccccc3)n2)CC1 | 0.33
48 | 320 nM | 1.7 nM | CCCCCOC(=O)N1CCN(C(=O)[C@H](CCC(=O)O)NC(=O)c2cc(C(=O)N3CCN(C(C)=O)CC3)cc(-c3ccccc3)n2)CC1 | 0.48

Reference: ChEMBL document CHEMBL1157562, “Piperazinyl glutamate pyridines as potent orally bioavailable P2Y12 antagonists for inhibition of platelet aggregation” (J Med Chem, 2010)
